Results collected from several papers.
Compare with care: the assays were run in different laboratories.
Target: Acetylcholinesterase (ache, Electrophorus electricus, UniProt O42275)
Effect on: enzyme activity
Mode: inhibitor
Technique: Ellman

The IC50 of CC(C)(C)OC(=O)NC1CCCN(C(=O)/C=C/c2cccc([N+](=O)[O-])c2)C1 (stereo not shown) is reported as 35.1 µM.
CCN(C)C(=O)Oc1ccc(CCC(=O)N2CCC(Cc3ccccc3)CC2)cc1OC has an IC50 of 9.1 µM.
CC(C)(C)OC(=O)NC1CCCN(C(=O)/C=C/c2cccc(F)c2)C1 (stereo not shown) has an IC50 of 37.7 µM.
COc1ccc(-c2nnc(-c3ccc(OCc4cn(Cc5ccc(Cl)cc5)nn4)cc3)o2)cc1 gave an IC50 of over 100 µM.
CCN(C)C(=O)Oc1ccc(CCC(=O)N2CCc3ccccc3C2)cc1 gave an IC50 of 8.3 µM.
CC(C)(C)OC(=O)NC1CCCN(C(=O)/C=C/c2ccc(Br)cc2)C1 (stereo not shown) has an IC50 of over 50 µM.
For Cc1ccc(Cn2cc(COc3ccc(-c4nnc(-c5ccc([N+](=O)[O-])cc5)o4)cc3)nn2)cc1, the IC50 was over 100 µM.
COc1ccc(OC)c(/C=C/C(=O)N2CCCC(NC(=O)OC(C)(C)C)C2)c1 (stereo not shown) has an IC50 of 41.5 µM.
O=C(O)C(/C=C/c1c(Cl)cccc1Cl)=N\Nc1nc(-c2ccc(Br)cc2)cs1 gave an IC50 of 0.655 µM.
CC(C)(C)OC(=O)NC1CCCN(C(=O)C=Cc2ccccc2)C1 (stereo not shown) gave an IC50 of 39.4 µM.
With CCN(CC)C(=O)Oc1ccc(/C=C/C(=O)NC2CCN(Cc3ccccc3)CC2)cc1OC the IC50 was 2.3 µM.
CC(C)(C)OC(=O)NC1CCCN(C(=O)/C=C/c2ccc(Cl)cc2)C1 (stereo not shown) gave an IC50 of over 50 µM.
For Fc1ccc(Cn2cc(COc3ccc(-c4nnc(-c5ccc(F)cc5)o4)cc3)nn2)cc1, the IC50 was over 100 µM.
For CCN(CC)C(=O)Oc1ccc(/C=C/C(=O)NC2CCN(Cc3ccccc3)CC2)cc1, the IC50 was 4.5 µM.
The IC50 of COc1ccc(-c2csc(N/N=C(/C=C/c3c(Cl)cccc3Cl)C(=O)O)n2)cc1 is reported as 0.499 µM.
With COc1cc(/C=C/C(=O)NC2CCN(Cc3ccccc3)CC2)ccc1OC(=O)N(C)C the IC50 was 5.2 µM.
With O=[N+]([O-])c1ccc(-c2nnc(-c3ccc(OCc4cn(Cc5ccc(Cl)cc5)nn4)cc3)o2)cc1 the IC50 was over 100 µM.
The IC50 of COc1cc(CCC(=O)N2CCC(Cc3ccccc3)CC2)ccc1OC(=O)N1CCOCC1 is reported as 7.2 µM.
The IC50 of COc1ccc(-c2nnc(-c3ccc(OCc4cn(Cc5ccccc5)nn4)cc3)o2)cc1 is reported as over 100 µM.
For COc1ccc(/C=C/C(=O)N2CCCC(NC(=O)OC(C)(C)C)C2)cc1 (stereo not shown), the IC50 was over 50 µM.
With COc1ccc(-c2nnc(-c3ccc(OCc4cn(Cc5ccc(C)cc5)nn4)cc3)o2)cc1 the IC50 was over 100 µM.
CCN(C)C(=O)Oc1ccc(/C=C/C(=O)NC2CCN(Cc3ccccc3)CC2)cc1 gave an IC50 of 1.8 µM.
Fc1ccc(-c2nnc(-c3ccc(OCc4cn(Cc5ccccc5)nn4)cc3)o2)cc1 has an IC50 of over 100 µM.
With CCN(C)C(=O)Oc1ccc(CCC(=O)N2CCN(Cc3ccccc3)CC2)cc1OC the IC50 was 12.2 µM.
CC(C)(C)OC(=O)NC1CCCN(C(=O)/C=C/c2ccccc2Cl)C1 (stereo not shown) gave an IC50 of 19.7 µM.
